Key:
[1] = target: T1, Angiotensin-converting enzyme (Rattus norvegicus) (UniProt P47820); assay: Inactivation constant for angiotensin converting enzyme (ACE)
T1 sequence (whole entry): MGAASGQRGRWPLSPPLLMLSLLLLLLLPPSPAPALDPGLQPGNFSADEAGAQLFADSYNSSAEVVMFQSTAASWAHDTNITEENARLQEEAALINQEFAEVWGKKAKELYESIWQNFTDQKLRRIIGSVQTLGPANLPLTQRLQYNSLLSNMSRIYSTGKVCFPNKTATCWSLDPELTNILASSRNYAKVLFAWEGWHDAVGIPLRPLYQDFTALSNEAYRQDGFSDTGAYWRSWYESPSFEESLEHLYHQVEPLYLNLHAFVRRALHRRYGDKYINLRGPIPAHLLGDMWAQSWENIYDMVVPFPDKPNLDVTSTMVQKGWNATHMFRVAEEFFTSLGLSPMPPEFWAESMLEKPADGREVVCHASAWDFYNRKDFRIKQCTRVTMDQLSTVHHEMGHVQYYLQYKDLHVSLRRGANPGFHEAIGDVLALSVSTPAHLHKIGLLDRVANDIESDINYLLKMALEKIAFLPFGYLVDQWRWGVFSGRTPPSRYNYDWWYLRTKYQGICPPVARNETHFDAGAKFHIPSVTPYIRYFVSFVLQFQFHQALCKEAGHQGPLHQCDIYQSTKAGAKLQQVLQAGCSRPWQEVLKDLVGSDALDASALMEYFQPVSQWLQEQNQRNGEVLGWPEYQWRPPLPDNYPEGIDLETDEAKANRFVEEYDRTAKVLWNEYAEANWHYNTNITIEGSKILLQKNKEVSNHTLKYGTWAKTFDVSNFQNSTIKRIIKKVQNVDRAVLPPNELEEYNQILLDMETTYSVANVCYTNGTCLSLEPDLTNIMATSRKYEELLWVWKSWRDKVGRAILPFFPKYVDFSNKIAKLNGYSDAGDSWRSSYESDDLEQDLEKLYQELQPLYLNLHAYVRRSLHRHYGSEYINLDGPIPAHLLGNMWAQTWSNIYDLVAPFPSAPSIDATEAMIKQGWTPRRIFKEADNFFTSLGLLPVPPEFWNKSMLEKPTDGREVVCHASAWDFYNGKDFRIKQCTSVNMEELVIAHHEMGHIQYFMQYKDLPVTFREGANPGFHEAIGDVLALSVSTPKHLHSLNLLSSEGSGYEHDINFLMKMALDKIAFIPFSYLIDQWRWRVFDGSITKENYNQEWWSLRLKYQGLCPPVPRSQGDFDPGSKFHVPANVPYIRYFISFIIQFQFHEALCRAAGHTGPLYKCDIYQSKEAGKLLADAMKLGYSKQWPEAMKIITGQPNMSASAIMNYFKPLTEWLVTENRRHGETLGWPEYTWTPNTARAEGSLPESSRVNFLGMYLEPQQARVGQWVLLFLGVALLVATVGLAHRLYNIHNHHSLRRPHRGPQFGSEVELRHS

[2] = target: Angiotensin-converting enzyme (Homo sapiens) (UniProt P12821); assay: Partition ratio expressed as ratio of catalytic constant to that of inactivation constant for angiotensin converting enzyme (ACE)
[3] = Partition ratio expressed as ratio of catalytic constant to that of inactivation constant for (NEP)
Method in brief: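 Partition ratio was found by titration. NEP at 0.5 μM in 50 mM HEPES pH 7.4 was mixed with inactivator at inactivator/NEP molar ratios from 1 up to 2600 or 6000, then stirred gently at 4 °C for 16 h. Aliquots were diluted 1:100 into DAGNPG assay solution and residual activity was measured fluorometrically. Controls lacked inactivator.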

[4] = target: Neprilysin (Homo sapiens) (UniProt P08473); assay: Inactivation constant for Neutral endopeptidase (NEP)
Method in brief: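 Recombinant human NEP from CHO cells (>99% pure), 0.5 μM in 50 mM HEPES pH 7.4 with 10% p-dioxane, incubated at 25 °C with inactivator at 0.5–7.5 μM final. Aliquots diluted 1:100 into DAGNPG assay solution (50 mM Tris pH 7.4, 37 °C), fluorescence read at ex 342/em 562 nm. Pseudo-first-order kobs plotted double-reciprocally against inactivator concentration to give kinact and Km.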

[5] = target: Neprilysin (Homo sapiens) (UniProt P08473)

Chain of Neprilysin (Homo sapiens) (P08473 whole entry): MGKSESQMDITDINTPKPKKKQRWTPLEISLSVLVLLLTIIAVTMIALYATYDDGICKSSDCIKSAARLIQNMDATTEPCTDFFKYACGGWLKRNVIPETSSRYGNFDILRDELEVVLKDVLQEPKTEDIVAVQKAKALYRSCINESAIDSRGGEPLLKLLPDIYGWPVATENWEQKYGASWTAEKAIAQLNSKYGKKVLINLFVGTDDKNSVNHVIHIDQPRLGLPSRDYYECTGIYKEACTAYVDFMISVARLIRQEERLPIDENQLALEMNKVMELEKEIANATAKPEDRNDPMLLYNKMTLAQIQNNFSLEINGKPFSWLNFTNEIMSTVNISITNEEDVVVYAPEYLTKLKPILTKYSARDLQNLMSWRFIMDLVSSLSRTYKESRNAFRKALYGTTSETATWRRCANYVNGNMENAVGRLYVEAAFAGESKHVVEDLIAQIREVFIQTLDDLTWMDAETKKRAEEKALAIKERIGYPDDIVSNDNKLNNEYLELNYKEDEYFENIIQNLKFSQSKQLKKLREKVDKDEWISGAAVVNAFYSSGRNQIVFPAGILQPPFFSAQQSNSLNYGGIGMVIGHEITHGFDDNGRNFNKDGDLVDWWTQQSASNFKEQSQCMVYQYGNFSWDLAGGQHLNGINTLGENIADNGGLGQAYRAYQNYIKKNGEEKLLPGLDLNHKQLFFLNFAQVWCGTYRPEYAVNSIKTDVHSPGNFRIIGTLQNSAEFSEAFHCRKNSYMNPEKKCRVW
Chain of Angiotensin-converting enzyme (Homo sapiens) (P12821 whole entry): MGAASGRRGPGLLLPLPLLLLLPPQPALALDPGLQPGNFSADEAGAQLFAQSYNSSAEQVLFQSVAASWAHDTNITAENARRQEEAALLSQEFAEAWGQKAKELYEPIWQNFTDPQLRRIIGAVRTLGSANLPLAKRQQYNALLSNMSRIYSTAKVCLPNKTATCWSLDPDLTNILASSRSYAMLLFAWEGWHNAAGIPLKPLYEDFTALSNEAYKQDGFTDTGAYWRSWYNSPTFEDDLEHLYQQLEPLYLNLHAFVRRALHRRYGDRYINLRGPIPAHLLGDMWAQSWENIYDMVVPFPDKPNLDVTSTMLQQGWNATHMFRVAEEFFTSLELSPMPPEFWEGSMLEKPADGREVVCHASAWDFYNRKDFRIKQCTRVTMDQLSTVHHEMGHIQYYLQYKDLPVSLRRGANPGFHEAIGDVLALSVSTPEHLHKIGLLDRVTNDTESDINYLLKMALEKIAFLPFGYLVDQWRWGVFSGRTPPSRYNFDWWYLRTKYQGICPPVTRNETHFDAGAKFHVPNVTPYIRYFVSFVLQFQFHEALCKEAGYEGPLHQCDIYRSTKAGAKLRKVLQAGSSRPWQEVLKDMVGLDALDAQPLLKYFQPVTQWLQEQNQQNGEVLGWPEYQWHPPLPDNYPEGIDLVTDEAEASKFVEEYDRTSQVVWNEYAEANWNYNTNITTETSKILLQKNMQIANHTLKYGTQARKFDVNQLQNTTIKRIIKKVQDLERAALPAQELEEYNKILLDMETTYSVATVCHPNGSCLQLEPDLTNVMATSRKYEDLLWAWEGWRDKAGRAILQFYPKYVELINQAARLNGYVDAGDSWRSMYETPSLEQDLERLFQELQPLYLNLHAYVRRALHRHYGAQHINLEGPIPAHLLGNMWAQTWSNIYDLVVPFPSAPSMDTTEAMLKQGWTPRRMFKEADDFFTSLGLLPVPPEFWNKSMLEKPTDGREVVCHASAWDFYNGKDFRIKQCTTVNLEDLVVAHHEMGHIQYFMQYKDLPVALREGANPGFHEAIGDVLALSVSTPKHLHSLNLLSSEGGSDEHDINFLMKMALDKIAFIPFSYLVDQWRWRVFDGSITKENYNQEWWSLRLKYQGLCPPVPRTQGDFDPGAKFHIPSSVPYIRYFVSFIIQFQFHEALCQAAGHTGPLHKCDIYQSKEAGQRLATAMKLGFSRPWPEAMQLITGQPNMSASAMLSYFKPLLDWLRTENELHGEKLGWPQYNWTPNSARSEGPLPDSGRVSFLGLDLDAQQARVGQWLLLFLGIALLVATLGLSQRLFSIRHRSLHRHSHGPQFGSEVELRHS

Row | kinact [1] | K cat/Kinact [2] | K cat/Kinact [3] | kinact [4] | kinact [5] | Structure (SMILES)
1 | 0.08 min⁻¹ | 8300 | 4700 | 0.022 min⁻¹ | – | N#CCC(=O)NC(Cc1ccccc1)C(=O)NC(Cc1ccccc1)C(=O)O (stereo unspecified)
2 | – | – | 1340 | – | 0.071 min⁻¹ | N#CCC(=O)CC(Cc1ccccc1)C(=O)NC(Cc1ccccc1)C(=O)O (stereo unspecified)
